# Assay results taken from ChEMBL document CHEMBL1157427, “In vitro and in vivo anti-tumoral activities of imidazo[1,2-a]quinoxaline, imidazo[1,5-a]quinoxaline, and pyrazolo[1,5-a]quinoxaline derivatives” (Bioorg Med Chem, 2008).
# Active and inactive are the calls of the source. The calls are words filed in the database; no cut-off is given here.
# Tests used:
# A-375 = test: Cytotoxicity against human A375 cells after 96 hrs by MTT assay; type: functional, cell-based; conditions: A-375, 96 h
# In short: (§1)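 Cells were seeded at 5000/well in DMEM (M4Be) or RPMI-1640 (others) and attached overnight. They were then exposed for 96 h at 37 °C, 5% CO2 to 10^-4 to 10^-10 […] in 1% DMSO/medium. MTT was added for 4 h, formazan dissolved in isopropanol/1 M HCl, and OD read at 570 nm. Survival was taken as % of vehicle control and IC50 as 50% growth inhibition. ≥3 experiments in triplicate; mean ± SD.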
# Raji = test: Cytotoxicity against human Raji cells after 96 hrs by MTT assay; type: functional, cell-based; in short: as §1
# LS174T = test: Cytotoxicity against human LS174T cells after 96 hrs by MTT assay; type: functional, cell-based; in short: as §1
# [1] = Cytotoxicity against human RPMI7591 cells after 96 hrs by MTT assay; type: functional, cell-based
# [2] = Cytotoxicity against human M4Be cells after 96 hrs by MTT assay; type: functional, cell-based; in short: as §1
# MCF7 = test: Cytotoxicity against human MCF7 cells after 96 hrs by MTT assay; type: functional, cell-based; conditions: MCF7, 96 h; in short: as §1
# [3] = Toxicity in ip dosed Swiss mouse; type: organism-based; conditions: in vivo
# In short: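 Single intraperitoneal doses of 30 to 300 mg/kg given to healthy Swiss mice. Compound dissolved in intralipid/DMSO (50:50, v/v) because of poor water solubility. Read-out is the 50% lethal dose (LD50).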
# M4Be = test: Antitumor activity against human M4Be cells xenografted Swiss nude mouse assessed as reduction in tumor volume at 20 mg/kg, ip administered twice a week for 3 weeks measured from day 18 to day 55; type: functional, organism-based; design: dose 20 mg/kg
# In short: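 Female Swiss nude mice (7 weeks old) were given 3×10^6 M4Be cells s.c. in the flank. At ~0.7 cm3 they were randomized, 6 per group, and received 20 mg/kg twice weekly (Mon/Thu) for 3 weeks in intralipid/DMSO (50:50), with the cycle repeated after 15 days. Controls received vehicle. Calipers twice weekly, V = 0.5ab². Repeated-measures ANOVA with contrast test, significance 0.02. Mean ± SEM.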
Compound,IC50 (A-375) [µM],also measured
CC(C)Cc1cnc2c(N(C)C)nc3ccccc3n12,66.3,
CN(Cc1cnc2nc(N)nc(N)c2n1)c1ccc(C(=O)N[C@@H](CCC(=O)O)C(=O)O)cc1 [METHOTREXATE],,IC50 (Raji): 0.04 µM
Clc1nc2ccccc2n2c(CCc3ccccc3)cnc12,24,
CN(C)c1nc2ccccc2n2c(CCc3ccccc3)cnc12,80.1,
Cc1cccc(Cl)c1Nc1nc2ccccc2n2c(CCc3ccccc3)cnc12,329,
CNc1nc2ccccc2n2nc(CC(C)C)cc12,78.6,
CNc1nc2ccccc2n2c(C)ncc12,100,
CCc1c2c(nc3ccc(OC(=O)N4CCC(N5CCCCC5)CC4)cc13)-c1cc3c(c(=O)n1C2)COC(=O)[C@]3(O)CC [IRINOTECAN],,IC50 (LS174T): 1.16 µM
CC(C)Cn1cnc2c(N)nc3ccccc3c21 [IMIQUIMOD],,IC50 [1]: 53.7 µM; IC50 [2]: 33.5 µM; IC50 (LS174T): 34.4 µM
CNc1nc2ccccc2n2c(CCc3ccccc3)cnc12,,IC50 (MCF7): 1.08 µM; IC50 [1]: 4.23 µM; IC50 (Raji): 6.23 µM; LD50 [3]: > 300 mg/kg; Activity (M4Be): Active; IC50 [2]: 2.58 µM; IC50 (LS174T): 4.12 µM
CNc1nc2ccccc2n2cncc12,85.3,
CN(C)c1nc2ccccc2n2cncc12,121,
Cc1cccc(Cl)c1Nc1nc2ccccc2n2c(CC(C)C)cnc12,> 400,
COc1nc2ccccc2n2c(CCc3ccccc3)cnc12,47.8,
Nc1nc2ccccc2n2c(CCc3ccccc3)cnc12,2.35,
CNc1nc2ccccc2n2c(CC(C)C)cnc12,31.6,
CC(C)Cc1cc2c(N(C)C)nc3ccccc3n2n1,101,
CNc1nc2ccccc2n2c(-c3ccccc3)ncc12,> 400,
